Test results taken from PMC2837366 (Molecular cancer therapeutics, 2010).

Legend:
[1] = system: BxPC-3 pancreatic, MCF-7 breast or A-549 NSCL cancer xenografts; experiment: Antitumor activity, effect of the carbon chain length; assay type: in vivo, mouse; conditions: 200 mg/kg oral gavage twice a day for 10 days; BxPC-3, MCF-7, A-549 xenografts
How it was run: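 Female scid mice received about 10⁷ log-phase cells in 0.2 ml PBS subcutaneously in the flank. MCF-7 cells were given in Matrigel, with a 60-day 17-β-estradiol pellet implanted the day before. Mice were stratified into groups of 8 with similar mean tumor volumes. Test compound was given orally in 0.1 ml sesame seed oil; controls received vehicle. Calipers were read twice weekly, with volume = d_short² × d_long ÷ 2. Growth rate over the dosing period was compared with control by Student's t-test. T/C is the treated growth rate as a percent of control.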

PH domain of PDPK1 = molecular target: T1, PH domain of PDPK1 (Homo sapiens, UniProt O15530); experiment: SPR competitive binding assay, displacement from PtdIns; conditions: for binding to the PH domain of PDKP1: at concentrations up to 50 µM
T1 sequence (O15530 459-550 limits assumed): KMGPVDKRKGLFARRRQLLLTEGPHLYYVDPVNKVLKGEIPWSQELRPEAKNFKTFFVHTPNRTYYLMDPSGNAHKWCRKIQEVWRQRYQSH
How it was run: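 Binding was measured by SPR on a Biacore 2000 with streptavidin chips carrying biotin-labelled PtdIns(3,4,5)P₃ liposomes. Expressed recombinant human PDPK1 PH domain was competed with increasing test compound concentrations. Ki was the concentration displacing 50% of the PH domain bound to the liposomes without drug. Values are means of 4 determinations.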

PH domain of Akt2 = molecular target: T2, PH domain of Akt2 (Homo sapiens, UniProt P31751); experiment: SPR competitive binding assay, displacement from PtdIns
T2 sequence (P31751 5-108 limits assumed): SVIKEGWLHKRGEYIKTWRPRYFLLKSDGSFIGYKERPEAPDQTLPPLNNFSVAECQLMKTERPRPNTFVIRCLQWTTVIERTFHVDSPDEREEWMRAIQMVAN

[2] = system: PtdIns-3-K/PDPK1/Akt signaling in PC-3 prostate cells; experiment: Reverse phase protein array in PC-3 cells; assay type: cell-based, human; conditions: 0.1 µM, 16 hours, RPPA
How it was run: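 PC-3 cells were held in serum-free medium for 8 hr. They were then exposed for 16 hr to test compound at 0.1–10 µM, to wortmannin, or to DMSO vehicle. Lysate protein was analysed by quantitative reverse phase protein array with 74 validated PtdIns-3-K/Akt/PDPK1 pathway antibodies. Values are means of 3 determinations, expressed relative to DMSO control.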

[3] = SPR displacement assay, in words

CCCCc1ccc(S(=O)(=O)Nc2nncs2)cc1 [C-4]
antitumor activity (tumor growth rate) [1]: very little activity

CCCCCCc1ccc(S(=O)(=O)Nc2nncs2)cc1 [C-6]
antitumor activity (tumor growth rate) [1]: very little activity

CCCCCCCCc1ccc(S(=O)(=O)Nc2nncs2)cc1 [C-8]
antitumor activity (tumor growth rate) [1]: less activity

CCCCCCCCCCCCCCc1ccc(S(=O)(=O)Nc2nncs2)cc1 [C-14]
binding to the PH domain of PDPK1 (PH domain of PDPK1; [3]): showed binding | binding to the PH domain of Akt (PH domain of Akt2; [3]): lower, although still appreciable, binding

CCCCCCCCCCCCCCCCc1ccc(S(=O)(=O)Nc2nncs2)cc1 [C-16]
binding to the PH domain of Akt (PH domain of Akt2; [3]): lower, although still appreciable, binding

CCCCCCCCCCCCCCCCCCc1ccc(S(=O)(=O)Nc2nncs2)cc1 [C-18]
binding to the PH domain of Akt (PH domain of Akt2; [3]): lower, although still appreciable, binding

NC1(c2ccc(-c3nc4ccn5c(=O)[nH]nc5c4cc3-c3ccccc3)cc2)CCC1 [MK-2206]
binding to the PH domain of Akt (PH domain of Akt2; [3]): bound very weakly

CCCCCCCCCCCCCCCCCCOCC(COP(=O)([O-])OCC[N+](C)(C)C)OC (stereo not shown) [edelfosine]
binding to the PH domain of PDKP1 (PH domain of PDPK1): None of these compounds bound | binding to the PH domain of Akt (PH domain of Akt2; at concentrations up to 50 µM): None of these compounds bound

CCCCCCCCCCCCCCCCCCOP(=O)([O-])OC1CC[N+](C)(C)CC1 [perifosine]
binding to the PH domain of PDKP1 (PH domain of PDPK1): None of these compounds bound | binding to the PH domain of Akt (PH domain of Akt2; at concentrations up to 50 µM): None of these compounds bound

CN1N=C(N)c2cn([C@@H]3O[C@H](COP(=O)(O)O)[C@@H](O)[C@H]3O)c3ncnc1c23 [triciribine]
binding to the PH domain of PDKP1 (PH domain of PDPK1): None of these compounds bound | binding to the PH domain of Akt (PH domain of Akt2; at concentrations up to 50 µM): None of these compounds bound

COC[C@H]1OC(=O)c2coc3c2[C@@]1(C)C1=C(C3=O)[C@@H]2CCC(=O)[C@@]2(C)C[C@H]1OC(C)=O [wortmannin, reference compound]
phospho-Ser241-PDPK1 [2]: reduction | phospho-Ser473-Akt [2]: completely inhibited | phospho-Ser657-protein kinase C (PKC) [2]: decreased | phospho-Thr308-Akt [2]: reduction | total SGK1 [2]: decreased
